{"source": "ChEMBL document CHEMBL1146490", "about": "“New diterpenoids from Viburnum awabuki” (2004)", "assay_type_in_all_cases": "functional", "conditions_in_all_cases": "read-out: ED50 (the source's name)", "key": {"[1]": {"test_system": "P388", "test": "Cytotoxicity against mouse P388 cells", "summary_of_the_method": "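P-388 is a mouse lymphocytic leukemia line, supplied by J. M. Pezzuto (Purdue University), grown in culture and tested by the same previously described cytotoxicity procedure.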"}, "[2]": {"test_system": "A549", "test": "Cytotoxicity against human A549 cells", "summary_of_the_method": "(§1)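 Standard cytotoxicity procedure from earlier work. A549 is a human lung adenocarcinoma line and HT-29 a human colon adenocarcinoma line, both grown as cell cultures. Potency is given as ED50 in µg/mL.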"}, "[3]": {"test_system": "HT-29", "test": "Cytotoxicity against human HT-29 cells", "summary_of_the_method": "as §1"}}, "data": [{"smiles": "CC(C)=CC(=O)O[C@@H]1/C=C/[C@@](C)(C/C=C/C(C)(C)O)C/C=C(/CO)CC[C@@H]2O[C@]21C", "note": "[VIBSANIN P]", "values": [{"measurement": "EC50", "setting": "[1]", "result": 2.25, "unit": "µg/mL"}, {"measurement": "EC50", "setting": "[2]", "result": 4.62, "unit": "µg/mL"}, {"measurement": "EC50", "setting": "[3]", "result": 9.97, "unit": "µg/mL"}]}, {"smiles": "COC(C)(C)/C=C/C[C@]1(C)/C=C/[C@@H](OC(=O)C=C(C)C)[C@]2(C)O[C@H]2CC/C(CO)=C\\C1", "note": "[VIBSANIN Q]", "values": [{"measurement": "EC50", "setting": "[1]", "result": "< 10", "unit": "µg/mL"}]}, {"smiles": "C=C(C)/C=C/C[C@]1(C)/C=C/[C@@H](OC(=O)C=C(C)C)[C@]2(C)O[C@H]2CC/C(CO)=C\\C1", "note": "[VIBSANIN R]", "values": [{"measurement": "EC50", "setting": "[1]", "result": "< 10", "unit": "µg/mL"}]}, {"smiles": "C=C(C)C(O)CC[C@]1(C)/C=C/[C@@H](OC(=O)C=C(C)C)[C@]2(C)O[C@H]2CC/C(CO)=C\\C1", "note": "(some centres not stated) [VIBSANIN S]", "values": [{"measurement": "EC50", "setting": "[1]", "result": "< 10", "unit": "µg/mL"}]}, {"smiles": "CC(C)=CC(=O)O[C@@H]1/C=C/[C@@](C)(C/C=C/C(C)(C)O)C/C=C(/C=O)CC[C@@H]2O[C@]21C", "note": "[VIBSANIN T]", "values": [{"measurement": "EC50", "setting": "[1]", "result": "< 10", "unit": "µg/mL"}]}, {"smiles": "CC(C)=CC(=O)O[C@@H]1/C=C/[C@@](C)(CCC(O)C(C)(C)O)C/C=C(/CO)C(=O)/C=C/[C@@]1(C)O", "note": "(some centres not stated) [VIBSANIN U]", "values": [{"measurement": "EC50", "setting": "[1]", "result": "< 10", "unit": "µg/mL"}]}, {"smiles": "C=C(C)C(O)CC[C@]1(C)/C=C/C[C@]2(C)O[C@H]2CC/C(C=O)=C\\C1", "note": "(some centres not stated) [VIBSANIN V]", "values": [{"measurement": "EC50", "setting": "[1]", "result": "< 10", "unit": "µg/mL"}]}, {"smiles": "CC(=O)C[C@@H]1C(=O)C(CO)=CC[C@](C)(CCC(O)C(C)(C)O)[C@H]1/C=C/OC(=O)C=C(C)C", "note": "(some centres not stated) [VIBSANIN W]", "values": [{"measurement": "EC50", "setting": "[1]", "result": 2.18, "unit": "µg/mL"}, {"measurement": "EC50", "setting": "[2]", "result": 5.6, "unit": "µg/mL"}, {"measurement": "EC50", "setting": "[3]", "result": 8.15, "unit": "µg/mL"}]}]}
